MT stabilizer – stabilizes microtubules in HeLa cells; actives 0.83% (n = 200,000); AID 2205; HeLa tubulin immunostaining HCS, 24 h; share of cells brighter than vehicle mean+2SD; % tubulin-high responders, % at 10 µM;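 active means plate Z-score above 3 for both tubulin-high and condensed-nucleus cell shares, with cell loss under 80%, at 10 µM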;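 further: anti alpha tubulin signal scored within the nucleus-defined area of each cell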
bCat nuc transl – alters nuclear translocation of beta-catenin in HeLa cells; immunofluorescence imaging; nuclear translocation activity, % at 5 µM; actives 0.3% (n = 190,000); AID 1665;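 active means nuclear translocation activity above 50% at 5 µM, with a well cell count of 50 or more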;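 further: per-cell ratio of nuclear to cytoplasmic median beta-catenin stain intensity; plate controls were DMSO negative control for no effect and GSK-3 inhibitor IX positive control for full effect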
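Test system: HeLa cells, endogenous beta-catenin; Compound: single 5 µM dose plus 0.02–20 µM confirmation series; Times: compound exposure 24 h at 37°C; Signal: fluorescence imaging of beta-catenin antibody stain plus DAPI; Read-out: % activation, nuclear-to-cytoplasmic median beta-catenin signal ratio per cell.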
Ins promoter up – MIN6 insulin promoter up-regulation; MIN6 insulin promoter-GFP reporter, high-content imaging; hits give high values; z-score at 5 µM; actives 0.3% (n = 190,000);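 active means z-score above 3 at 5 µM with at least 500 cells counted in the well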
Autophagy mod – alters autophagy in cells; MEF GFP-LC3 puncta imaging; test concentration mostly 10 µM; actives 0.98% (n = 190,000); AID 463193; calls only at 10 µM (by protocol);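 active means percentage of spot-positive cells more than 3 SD above its plate mean, without a fluorescence outlier flag or 80% toxicity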;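 further: spot-positive cell cutoff set from DMSO-treated cells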
Wee1 stabilizer – human Wee1 degradation inhibition, primary screen; HeLa Luc-Wee1K328M stability, luciferase luminescence; 100% = proteasome inhibitor MG132 effect; reporter increase, % at 5 µM; actives 1.2% (n = 220,000);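 active means activation above the mean of all tested compounds plus 3 SD, set per screening run, cut at about 8.8% in these data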;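 further: cells exposed to compound for 20 h before luminescence read; 0% = DMSO alone and 100% = MG132 at 30 µM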
Target sequence (P30291 whole entry K328M): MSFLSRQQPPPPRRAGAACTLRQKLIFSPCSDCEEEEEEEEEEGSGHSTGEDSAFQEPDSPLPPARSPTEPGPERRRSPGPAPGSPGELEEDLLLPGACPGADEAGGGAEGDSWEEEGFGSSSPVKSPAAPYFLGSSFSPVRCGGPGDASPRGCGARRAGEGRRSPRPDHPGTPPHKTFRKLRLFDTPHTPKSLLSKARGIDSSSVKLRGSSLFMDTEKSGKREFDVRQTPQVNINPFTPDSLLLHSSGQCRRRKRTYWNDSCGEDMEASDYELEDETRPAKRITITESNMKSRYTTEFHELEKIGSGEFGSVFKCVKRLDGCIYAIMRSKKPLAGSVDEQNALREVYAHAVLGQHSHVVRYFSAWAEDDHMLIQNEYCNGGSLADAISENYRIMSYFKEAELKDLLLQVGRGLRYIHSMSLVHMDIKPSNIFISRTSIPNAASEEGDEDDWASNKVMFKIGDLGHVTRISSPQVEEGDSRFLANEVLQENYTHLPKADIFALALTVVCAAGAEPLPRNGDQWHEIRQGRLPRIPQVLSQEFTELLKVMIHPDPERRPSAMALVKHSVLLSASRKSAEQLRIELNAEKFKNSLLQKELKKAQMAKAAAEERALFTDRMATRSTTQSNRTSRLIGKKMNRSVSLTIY
Starred values were filed as active, the others as inactive; i = inactive; / = no result shown; + = active, no number. This is a sample that favours compounds with a hit; in the whole collection about 2.9% have one here.

SMILES	MT stabilizer	bCat nuc transl	Ins promoter up	Autophagy mod	Wee1 stabilizer
Cc1noc(/C=C/c2ccc(-c3ccccc3Cl)o2)c1[N+](=O)[O-]	2	-1	/	+	3
COC(=O)c1ccc(C(=O)OC)c(NC(=S)N2CCCC(C)C2)c1 (stereo not given)	4	-4	0.13	i	-1
Cc1cc(C)n2[nH]c(=O)c(N=Nc3ccc(S(N)(=O)=O)cc3)c2n1	1	-1	0.36	i	1
COc1ccc(NC(=O)Cn2nnc(-c3ccccc3NS(=O)(=O)c3ccc(OC)cc3)n2)cc1	6	/	0.41	i	0
CCN1C(=O)N(S(=O)(=O)c2ccc(C)cc2)[C@@H](c2ccccc2)C(C(=O)OC)=C1C	/	0	-0.53	/	/
COc1cc(NC(=O)c2cc(Cl)nnc2Cl)cc(OC)c1OC	6	1	0.58	i	10*
O=C(Nc1cccc(S(=O)(=O)N2CCCCC2)c1)c1c2c(nc3ccccc13)CCN(Cc1ccccc1)C2	2	1	/	+	0
O=C(c1cc([N+](=O)[O-])[nH]n1)N1CCSCC1	/	-1	0.3	/	-1
CN(Cc1ccccc1)c1nc(-c2cccc([N+](=O)[O-])c2)nc2ccccc12	6	1	0.13	i	11*
Cc1ccccc1OCC(O)Cn1nnc2ccccc21 (stereo not given)	2	-2	-0.21	+	1
O=C(O)c1cc(-c2cccs2)nn1-c1cccc(Cl)c1	5	-3	2.2	i	4
Cc1cc(NC(=O)CSc2nc3c(sc4ccccc43)c(=O)n2CCCN2CCOCC2)n[nH]1	2	/	0.16	+	2
CC1C/C(=N/Nc2nc3ccccc3[nH]2)CC(C)(C)C1 (stereo not given)	3	-1	-1.8	i	10*
CC(=O)C1=C(O)C(=O)N(c2ccc(C(=O)O)cc2)C1c1ccccc1 (stereo not given)	2	/	0.78	i	9.2*
O=C(/C=C/c1ccco1)NC(=S)Nc1cccc(-c2nc3ccccc3o2)c1	28*	54*	-0.46	i	0
O=C(Nc1ccc(Cl)cn1)Nc1ccccc1Cl	4	-5	0.11	i	1
O=C(NCCCN1CCOCC1)C(=O)N/N=C/c1c2ccccc2cc2ccccc12	22*	5	-0.34	i	-2
CCOC(=O)Nc1ccc(C(=O)Oc2ccccc2)c(O)c1	5	/	/	i	10*
Cc1ccnc(N/C=C(\C#N)c2nc(-c3cccc(Br)c3)cs2)c1	3	0	/	+	0
O=C(Nc1ccccc1O)c1c(O)c2c([nH]c1=O)CCCC2	2	-1	-0.44	i	0
O=S1(=O)[C@H]2C[C@@H]3C=C[C@]2(CN1Cc1ccc(C(F)(F)F)cc1)O3	/	-1	-0.14	/	/
Cc1cc(-c2nnc(CCC(=O)N(C)C(C)c3cccs3)o2)no1 (stereo not given)	/	-1	/	/	-1
CCCCCN(C(=O)NC(=O)Nn1cnnc1)S(C)(=O)=O	3	-1	1.8	i	9.9*
CC(=O)c1ccc(OC(=O)c2cc3ccccc3oc2=O)cc1	3	0	0.16	i	-3
O=C(O)c1cc(-c2ccc(/C=C3/SC(=S)N(Cc4ccccc4)C3=O)o2)ccc1Cl	6	-2	/	i	-3
SMILES	MT stabilizer	bCat nuc transl	Ins promoter up	Autophagy mod	Wee1 stabilizer
CCOC(=O)c1c(NC(=O)CSc2nnc(-c3ccc(OC)cc3)o2)sc2c1CCC2	3	/	/	+	0
Fc1ccc(-c2n[nH]c(=S)c3ccccc23)cc1	2	0	0.16	i	-4
c1ccc(C2Oc3ccccc3C3CC(c4cccs4)=NN32)cc1 (stereo not given)	5	0	/	i	-4
CCCc1nc2ccc(NC(=O)NCCC(=O)OCC)cc2c(=O)n1Cc1cccc(Cl)c1	3	-3	-0.63	i	17*
CC(C)CCc1noc(CN2CCN(c3ccc(Cl)cn3)CC2)n1	3	0	1.4	i	4
NC(=O)C1CCN(C(=O)Nc2csc3ccccc23)CC1	/	0	0.65	/	0
CN(C)c1ccc(C(=S)NC2CCCCC2)cc1	3	0	0.09	i	10*
CCCOc1ccc([N+](=O)[O-])c(N)c1	2	-1	0.22	i	-1
Cc1nc(N2CCN(Cc3ccc(Cl)cc3)CC2)c2oc3ccccc3c2n1	/	1	-0.34	/	2
CCOC(=O)N/N=C/c1c(C)nn(-c2cccc(C(F)(F)F)c2)c1Cl	24*	13	1.9	i	4
O=C1CC(N2CCSCC2)C(=O)N1c1ccc(F)cc1 (stereo not given)	/	0	-0.18	/	-1
Cc1ccc(OCc2cnc(Cl)s2)c(C)c1	5	0	-0.14	i	4
O=C(Nc1nnc(C2CC2)s1)c1n[nH]c(=O)c2ccccc12	/	-2	-0.01	/	-2
CCOc1ccc2ccccc2c1C(=O)N1CCN(c2ccccc2)CC1	47*	1	-0.15	+	0
Cc1ccc(CNc2ccc3c(c2)OCO3)c(C)c1	4	2	/	+	-1
CC1CCCC(NCC(O)COC(c2ccc(F)cc2)c2ccc(F)cc2)C1C (stereo not given)	2	-4	-1.9	+	0
O=C(Nc1ccccc1Cl)Nc1ccccc1Cl	/	-1	0.43	/	-1
CC(=O)c1ccc(N2CCN(C(=O)c3cccc(Oc4ccccc4)c3)CC2)cc1	3	-2	-0.4	+	5
COc1cccc(C(=O)Nc2ncc3c(n2)CC(c2ccc(OC)cc2OC)CC3=O)c1 (stereo not given)	67	73*	-0.48	i	2
COc1ccc(C(=O)NNC2=Nc3cccc4cccc2c34)cc1	3	-2	-0.15	+	2
Cc1cc(NC(=O)CSc2nc(-c3ccco3)cc(C(F)(F)F)n2)no1	39*	4	/	i	6
S=c1[nH]nc(-c2ccc(Cl)cc2)n1-c1ccc2c(c1)OCCO2	4	0	-0.05	i	0
CCOC(=O)C1CCN(c2ncnc3c2cnn3-c2ccccc2)CC1	3	0	-0.68	i	1
CCSc1nc2c(cnn2-c2ccccc2)c(=O)n1N	/	-1	0.74	/	-1
Cc1cccc(Cn2c(=O)n(-c3ccc(CC(=O)NCc4ccco4)cc3)c(=O)c3sccc32)c1	29*	-1	0.3	i	0
CC(=O)c1ccc(NC(=O)C(C)Nc2ccc(Cl)cc2)cc1 (stereo not given)	4	0	0.44	i	-1
O=[N+]([O-])c1ccc(N/N=C/c2sc(N3CCOCC3)nc2-c2ccccc2)c(S(=O)(=O)Nc2ccccc2Cl)c1	9	4	/	+	0
S=C(NCc1ccccc1)NCc1ccc2c(c1)OCO2	5	-2	-0.3	i	8.9*
O=C1CSC(c2ccccn2)N1c1ccc(C(F)(F)F)cc1 (stereo not given)	/	0	-0.94	/	-2
CN(C)c1ccc(-c2nn3c(-c4ccccc4Cl)nnc3s2)cc1	29*	78*	-0.1	i	7

Source: PubChem (several laboratories)
